The text below walks through data of ChEMBL document CHEMBL5356968, “Miconazole-like Scaffold is a Promising Lead for Naegleria fowleri-Specific CYP51 Inhibitors” (J Med Chem, 2023).

A word on the EC50: it is the concentration giving half of the maximal effect. As usually defined, the inhibition is how much of the control response was suppressed.

The first series deals with Naegleria fowleri. The series is described as follows: Antiprotozoal activity against Naegleria fowleri European KUL assessed as inhibition of parasite growth incubated for 48 hrs by CellTiter-Glo luminescent cell viability assay. The class given is functional, organism-based.
Settings: not given
(In general: ATP-based viability assays read luminescence as a measure of living cells.)
As for `OC(Cn1cncn1)(Cn1cncn1)c1ccc(F)cc1F` [FLUCONAZOLE], the EC50 was determined as 13.9 µM.

The next series relates to Naegleria fowleri. The series is described as follows: Antiprotozoal activity against Naegleria fowleri. It is filed as functional, organism-based.
Settings: not given
A digest of the protocol: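 N. fowleri European KUL trophozoites, axenic in Nelson's medium + 10% FBS at 37 °C, harvested in log phase. Single-point screen at 10 μM in duplicate (2,500 amoebae/well). Dose–response in triplicate, serial dilution 50 to 0.39 μM (10,000 amoebae/well). 48 h at 37 °C; viability by CellTiter-Glo luminescence.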
`CCC(C)n1ncn(-c2ccc(N3CCN(c4ccc(OCC5COC(Cn6cncn6)(c6ccc(Cl)cc6Cl)O5)cc4)CC3)cc2)c1=O` (stereo not given) [ITRACONAZOLE] showed an EC50 of at most 10 µM. In turn, `CC[C@@H]([C@H](C)O)n1ncn(-c2ccc(N3CCN(c4ccc(OC[C@@H]5CO[C@@](Cn6cncn6)(c6ccc(F)cc6F)C5)cc4)CC3)cc2)c1=O` [POSACONAZOLE] gave an EC50 of at most 10 µM.

A further series concerns Naegleria fowleri. The series is described as follows: Antiprotozoal activity against Naegleria fowleri European KUL assessed as inhibition of parasite growth at 10 uM incubated for 48 hrs by CellTiter-Glo luminescent cell viability assay relative to control.
Settings: not given
It is filed as functional. A digest of the protocol: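 Axenic N. fowleri KUL trophozoites from log-phase culture in Nelson's medium with 10% FBS at 37 °C. Primary screen run in duplicate at 10 μM, 2,500 amoebae/well in 384-well format. Plates incubated 48 h at 37 °C, then viability read by CellTiter-Glo luminescence. BSL-2 handling.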
As to `O=C(OC(Cn1ccnc1)c1ccccc1)c1cccc(C(F)(F)F)c1` (stereo not given), the inhibition at 10 µM was at least 50%.

`COc1ccc(CC(c2ccc(OC)cc2)n2ccnc2)cc1` (stereo not given): the inhibition at 10 µM is at least 50%. Same read-out and setting: then `COc1ccc(C(Cc2ccc(Cl)cc2)n2ccnc2)cc1` (stereo not given), with at least 50%. On the same count and under the same terms, the figure for `Clc1ccc(-n2ccc(C(c3ccccc3)n3ccnc3)c2)cc1` (stereo not given) is at least 50%; for `O=C(Nc1ccc(N2CCN(c3ccc(Cl)cc3)CC2)cc1)OC(Cn1ccnc1)c1ccc(F)cc1` (stereo not given) it is at least 50%; for `Clc1ccc(C(c2ccn(-c3ccc(Cl)cc3)c2)n2ccnc2)cc1` (stereo not given) it is at least 50%. The same measure, in the same setting: the figure for `CC(C)c1cccc(NC(=O)OC(Cn2ccnc2)c2ccccc2)c1` (stereo not given) is at least 50%; for `COc1ccc(C(Cc2ccc(-n3cccc3)cc2)n2ccnc2)cc1` (stereo not given) it is at least 50%; for `O=C(OC(Cn1ccnc1)c1ccc(F)cc1)c1cccc(C(F)(F)F)c1` (racemic) it is at least 50%.

System in another series: not listed separately
The series is described as follows: Drug concentration in C57BL/6 mouse brain at 40 mg/kg, ip measured after 1 hrs by HPLC-ESI-MS/MS analysis. The following applies: read-out: Drug uptake. The class given is ADME, organism-based.
Regarding `Fc1ccc([C@@H](Cn2ccnc2)OCc2cc(Cl)cc(Cl)c2)cc1`, the concentration at 1 h is 232 ng/g.

System in the next series: not listed separately
As to the kind of experiment: Drug concentration in C57BL/6 mouse plasma at 40 mg/kg, ip measured after 1 hrs by HPLC-ESI-MS/MS analysis. It is filed as ADME, organism-based.
Settings: not given
`Fc1ccc([C@@H](Cn2ccnc2)OCc2cc(Cl)cc(Cl)c2)cc1` showed a concentration at 1 h of 656 ng/mL.

Regarding `FC(F)(F)c1cccc(CO[C@H](Cn2ccnc2)c2ccc(Cl)cc2Cl)c1`, the concentration at 1 h was 37 ng/mL.
